Data taken from the M2OR odorant receptor database.

Experiments:
Settings in all cases: stereoisomer not certain
UniProt A2ATE5 = target: T1, UniProt A2ATE5
T1 sequence (whole entry): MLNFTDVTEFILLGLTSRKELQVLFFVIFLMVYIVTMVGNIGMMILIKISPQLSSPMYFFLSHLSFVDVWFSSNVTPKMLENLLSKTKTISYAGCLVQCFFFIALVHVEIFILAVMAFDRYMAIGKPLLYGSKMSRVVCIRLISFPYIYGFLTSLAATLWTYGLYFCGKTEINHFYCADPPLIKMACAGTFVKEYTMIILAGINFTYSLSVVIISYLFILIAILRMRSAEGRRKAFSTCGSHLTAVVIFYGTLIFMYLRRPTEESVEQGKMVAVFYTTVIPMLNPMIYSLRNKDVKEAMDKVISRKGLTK
Outline: (§1)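 Assay methods differ from source to source, frequently being transient luciferase assays in mammalian cell lines. For each receptor–molecule pair, the label responsive (active) applies when the original authors judged the measured signal statistically different from baseline, and non-responsive (inactive) applies otherwise.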

UniProt A2AVB0 = target: T2, UniProt A2AVB0
T2 sequence (whole entry): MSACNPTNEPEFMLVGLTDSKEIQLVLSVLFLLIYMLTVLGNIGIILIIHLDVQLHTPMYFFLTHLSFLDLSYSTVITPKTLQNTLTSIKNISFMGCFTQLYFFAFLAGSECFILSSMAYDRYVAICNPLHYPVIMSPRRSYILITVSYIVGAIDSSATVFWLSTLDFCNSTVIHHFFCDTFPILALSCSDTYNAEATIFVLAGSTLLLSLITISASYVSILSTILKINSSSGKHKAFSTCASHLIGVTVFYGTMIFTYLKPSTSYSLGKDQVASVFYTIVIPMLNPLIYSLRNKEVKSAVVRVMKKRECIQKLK
Outline: as §1

UniProt E9PVX1 = target: T3, UniProt E9PVX1
T3 sequence (whole entry): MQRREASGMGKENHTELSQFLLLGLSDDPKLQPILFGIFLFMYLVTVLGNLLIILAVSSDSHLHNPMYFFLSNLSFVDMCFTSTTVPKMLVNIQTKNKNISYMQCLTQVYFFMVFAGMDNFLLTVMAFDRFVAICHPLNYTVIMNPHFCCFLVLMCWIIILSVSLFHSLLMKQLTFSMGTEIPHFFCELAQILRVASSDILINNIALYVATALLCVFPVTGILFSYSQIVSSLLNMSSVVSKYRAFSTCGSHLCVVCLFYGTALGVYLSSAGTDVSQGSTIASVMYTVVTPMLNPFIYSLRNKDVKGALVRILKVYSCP
Outline: as §1

UniProt E9PZ66 = target: T4, UniProt E9PZ66
T4 sequence (whole entry): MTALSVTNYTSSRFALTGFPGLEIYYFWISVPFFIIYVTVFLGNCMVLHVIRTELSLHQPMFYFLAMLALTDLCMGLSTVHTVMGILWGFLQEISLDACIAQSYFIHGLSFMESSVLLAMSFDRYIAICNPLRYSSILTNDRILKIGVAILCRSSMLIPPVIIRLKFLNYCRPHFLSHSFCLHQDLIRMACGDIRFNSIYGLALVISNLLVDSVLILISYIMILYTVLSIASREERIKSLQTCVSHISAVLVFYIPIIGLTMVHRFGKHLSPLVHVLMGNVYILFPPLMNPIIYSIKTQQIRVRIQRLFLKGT
Outline: as §1

UniProt E9Q4X7 = target: T5, UniProt E9Q4X7
T5 sequence (whole entry): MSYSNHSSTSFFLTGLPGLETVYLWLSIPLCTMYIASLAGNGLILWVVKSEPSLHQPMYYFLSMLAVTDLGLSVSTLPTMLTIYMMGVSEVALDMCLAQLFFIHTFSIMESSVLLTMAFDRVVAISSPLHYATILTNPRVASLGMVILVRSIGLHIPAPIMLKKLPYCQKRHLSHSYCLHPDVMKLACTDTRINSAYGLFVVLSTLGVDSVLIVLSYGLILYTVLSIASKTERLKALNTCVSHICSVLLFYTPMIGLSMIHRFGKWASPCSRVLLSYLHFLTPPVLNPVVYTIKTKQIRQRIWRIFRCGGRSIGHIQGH
Outline: as §1

UniProt E9Q546 = target: T6, UniProt E9Q546
T6 sequence (whole entry): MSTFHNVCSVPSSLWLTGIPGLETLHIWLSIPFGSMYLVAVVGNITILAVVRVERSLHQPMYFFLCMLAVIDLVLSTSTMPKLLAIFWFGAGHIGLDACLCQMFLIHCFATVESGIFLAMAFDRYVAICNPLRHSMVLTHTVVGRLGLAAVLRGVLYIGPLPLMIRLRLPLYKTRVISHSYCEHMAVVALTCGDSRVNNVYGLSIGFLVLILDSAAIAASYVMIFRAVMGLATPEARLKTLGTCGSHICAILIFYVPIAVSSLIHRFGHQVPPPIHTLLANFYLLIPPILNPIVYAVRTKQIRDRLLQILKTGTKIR
Outline: as §1

UniProt E9Q6Z7 = target: T7, UniProt E9Q6Z7
T7 sequence (whole entry): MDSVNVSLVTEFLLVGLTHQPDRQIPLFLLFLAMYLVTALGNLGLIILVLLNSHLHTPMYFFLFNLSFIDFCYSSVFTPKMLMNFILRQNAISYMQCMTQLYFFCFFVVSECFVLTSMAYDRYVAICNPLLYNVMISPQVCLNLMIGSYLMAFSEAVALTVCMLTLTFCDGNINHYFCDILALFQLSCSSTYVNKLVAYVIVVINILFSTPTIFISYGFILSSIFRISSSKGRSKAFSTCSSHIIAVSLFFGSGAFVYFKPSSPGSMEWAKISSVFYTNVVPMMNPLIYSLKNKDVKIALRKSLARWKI
Outline: as §1

UniProt E1BM68 = target: T8, UniProt E1BM68
T8 sequence (whole entry): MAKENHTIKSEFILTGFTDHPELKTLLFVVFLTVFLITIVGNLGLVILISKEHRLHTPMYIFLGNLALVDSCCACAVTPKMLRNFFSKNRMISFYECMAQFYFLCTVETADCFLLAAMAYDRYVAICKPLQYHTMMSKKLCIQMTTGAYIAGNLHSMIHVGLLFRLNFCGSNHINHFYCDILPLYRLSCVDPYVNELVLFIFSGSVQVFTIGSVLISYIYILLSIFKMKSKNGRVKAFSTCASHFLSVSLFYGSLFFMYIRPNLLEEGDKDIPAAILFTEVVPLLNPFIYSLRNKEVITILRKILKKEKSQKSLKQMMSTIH
Outline: as §1

UniProt E9QAT7 = target: T9, UniProt E9QAT7
T9 sequence (whole entry): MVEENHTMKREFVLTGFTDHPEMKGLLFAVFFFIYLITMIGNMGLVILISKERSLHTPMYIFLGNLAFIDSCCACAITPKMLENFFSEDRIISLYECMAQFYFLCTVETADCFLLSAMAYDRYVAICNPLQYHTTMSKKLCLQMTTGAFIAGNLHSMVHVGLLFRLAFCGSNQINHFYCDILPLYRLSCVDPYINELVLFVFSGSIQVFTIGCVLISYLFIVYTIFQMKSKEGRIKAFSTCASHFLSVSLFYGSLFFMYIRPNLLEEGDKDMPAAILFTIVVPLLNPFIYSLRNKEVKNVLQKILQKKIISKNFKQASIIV
Outline: as §1

| Structure (SMILES) | odorant receptor agonist call (UniProt A2ATE5) | odorant receptor agonist call (UniProt A2AVB0) | odorant receptor agonist call (UniProt E9PVX1) | odorant receptor agonist call (UniProt E9PZ66) | odorant receptor agonist call (UniProt E9Q4X7) | odorant receptor agonist call (UniProt E9Q546) | odorant receptor agonist call (UniProt E9Q6Z7) | odorant receptor agonist call (UniProt E1BM68) | odorant receptor agonist call (UniProt E9QAT7) |
| --- | --- | --- | --- | --- | --- | --- | --- | --- | --- |
| CC(=O)OC1(C)CCC23CC1C(C)(C)C2CCC3C (stereo not given) | inactive | inactive | inactive | inactive | inactive | inactive | inactive |  |  |
| C1CCOCC1 | inactive | inactive | inactive | inactive | inactive | inactive | inactive |  |  |
| CSSSC | inactive | inactive | inactive | inactive | inactive | inactive | inactive |  |  |
| CCc1nccnc1CC | inactive | inactive | inactive | inactive | inactive | inactive | inactive | active | active |
